Experimental data as given in ChEMBL document CHEMBL2311344, “Development of an in vivo active, dual EP1 and EP3 selective antagonist based on a novel acyl sulfonamide bioisostere” (Bioorg Med Chem Lett, 2013).
Calls of active or inactive are those of the source. The rule behind the calls is not given here.

Assays:
Thromboxane A2 receptor = target: T1, Thromboxane A2 receptor (Mus musculus, UniProt P30987); experiment: Antagonist activity at mouse TP receptor
T1 sequence (P30987 whole entry): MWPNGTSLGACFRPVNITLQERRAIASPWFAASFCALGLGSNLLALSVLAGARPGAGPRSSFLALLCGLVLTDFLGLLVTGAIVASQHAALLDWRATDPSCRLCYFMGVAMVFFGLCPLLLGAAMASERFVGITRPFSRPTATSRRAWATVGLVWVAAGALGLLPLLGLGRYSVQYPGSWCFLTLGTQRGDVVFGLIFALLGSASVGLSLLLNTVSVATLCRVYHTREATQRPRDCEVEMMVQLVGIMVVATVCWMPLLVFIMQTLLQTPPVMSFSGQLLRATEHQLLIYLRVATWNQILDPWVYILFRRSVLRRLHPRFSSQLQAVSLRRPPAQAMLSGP
In short: (§1)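 Affinity at mouse EP2, EP3 and EP4 is given as pKI. Signalling through mouse TP is given as pIC50. Mean ± SEM of at least three independent experiments, each run in triplicate.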

[1] = target: Prostaglandin E2 receptor EP4 subtype (Mus musculus, UniProt P32240); experiment: Antagonist activity at mouse EP4 receptor; in short: as §1
[2] = target: Prostaglandin E2 receptor EP2 subtype (Mus musculus, UniProt Q62053); experiment: Antagonist activity at mouse EP2 receptor; in short: as §1
[3] = target: T2, Prostaglandin E2 receptor EP3 subtype (Mus musculus, UniProt P30557); experiment: Antagonist activity at mouse EP3 receptor; in short: as §1
T2 sequence (P30557 whole entry): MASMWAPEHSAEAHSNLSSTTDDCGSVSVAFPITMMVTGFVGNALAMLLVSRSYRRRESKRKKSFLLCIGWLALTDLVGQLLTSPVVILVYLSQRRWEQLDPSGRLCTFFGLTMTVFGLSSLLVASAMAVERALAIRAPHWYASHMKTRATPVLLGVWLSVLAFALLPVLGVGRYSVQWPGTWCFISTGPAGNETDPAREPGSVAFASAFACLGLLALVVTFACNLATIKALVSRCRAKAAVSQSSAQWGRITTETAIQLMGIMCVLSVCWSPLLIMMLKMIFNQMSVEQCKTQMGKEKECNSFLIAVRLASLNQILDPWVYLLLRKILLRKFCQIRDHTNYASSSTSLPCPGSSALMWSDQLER

[4] = target: T3, Prostaglandin E2 receptor EP1 subtype (Mus musculus, UniProt P35375); experiment: Antagonist activity at mouse EP1 receptor expressed in CHOK1 cells assessed as inhibition of 17PTPGE2-induced calcium influx; type: functional, cell-based, CHO-K1
T3 sequence (P35375 whole entry): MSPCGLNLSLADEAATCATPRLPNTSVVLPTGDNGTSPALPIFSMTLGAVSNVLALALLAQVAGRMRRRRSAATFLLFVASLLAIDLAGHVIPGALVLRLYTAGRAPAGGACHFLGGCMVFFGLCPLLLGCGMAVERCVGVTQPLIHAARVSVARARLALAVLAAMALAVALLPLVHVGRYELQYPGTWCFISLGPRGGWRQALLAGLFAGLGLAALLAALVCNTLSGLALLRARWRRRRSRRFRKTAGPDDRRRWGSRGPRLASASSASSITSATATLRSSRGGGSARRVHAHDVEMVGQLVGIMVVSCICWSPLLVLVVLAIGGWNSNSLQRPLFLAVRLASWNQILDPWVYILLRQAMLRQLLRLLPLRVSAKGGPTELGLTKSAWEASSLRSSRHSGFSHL
In short: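 CHOk1 cells expressing mouse EP1 were treated with six antagonist concentrations, then challenged with a concentration range of the EP1 agonist 17-phenyl-ω-trinor PGE2. pKD/KD came from transformed Schild regression of the concentration-response curves. Mean ± SEM of at least two independent experiments, each in duplicate.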

[5] = target: T4, Prostaglandin E2 receptor EP1 subtype (Mus musculus) (UniProt P35375); experiment: Antagonist activity at mouse EP1 receptor expressed in CHOK1 cells assessed as inhibition of 17PTPGE2-induced calcium influx at >100 uM; type: functional, cell-based; settings: CHO-K1
T4 sequence (whole entry): T3 sequence (P35375 whole entry)

Plasma = experiment: Fraction unbound in mouse plasma; type: ADME, cell-free
[6] = Drug metabolism in mouse liver microsomes assessed as cytochrome P450-mediated oxidation; type: ADME, Microsome
[7] = Drug metabolism in mouse liver microsomes assessed as esterase-mediated hydrolysis; type: ADME, Microsome
[8] = Oral bioavailability in mouse at 10 mg/kg; type: ADME, organism-based; settings: in vivo
In short: (§2)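 Mice were dosed IV at 1 mg/kg or orally at 10 mg/kg. From plasma, the following were derived: systemic plasma clearance, Vss, t1/2 and oral bioavailability (%F).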

[9] = Volume of distribution at steady state in mouse at 1 mg/kg, iv; type: ADME, organism-based; parameters: dose 1 mg/kg, route intravenous; settings: in vivo, read-out: Vdss
In short: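 Mouse plasma pharmacokinetics after a single intravenous 1 mg/kg dose. Systemic plasma clearance and volume of distribution predicted at steady state were derived from the IV data. A separate oral arm at 10 mg/kg was used for bioavailability.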

[10] = Half life in mouse at 1 mg/kg, iv; type: ADME, organism-based; parameters: dose 1 mg/kg, route intravenous; settings: in vivo
In short: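 Single intravenous dose of 1 mg/kg given to mice. Half-life was derived from systemic plasma levels. Plasma clearance (CLp) and steady-state volume of distribution (Vss) came from the same study. A separate 10 mg/kg oral arm was run for bioavailability.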

[11] = Plasma clearance in mouse at 1 mg/kg, iv; type: ADME, organism-based; parameters: dose 1 mg/kg, route intravenous; in short: as §2
Mus musculus [12] = experiment: Antihypertensive activity in mouse assessed as effect on phenylephrine-induced vasopressor activity at 5 mg/kg, sc administered 2 hrs prior to phenylephrine-challenge; type: functional, organism-based; parameters: dose 5 mg/kg
In short: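 In the same anesthetized, carotid/jugular-cannulated mouse preparation, phenylephrine 10 μg/kg was given as an IV bolus 2 h after 5 mg/kg sc pretreatment. The change in arterial pressure served as the non-EP vasoconstriction control.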

Mus musculus [13] = experiment: Antihypertensive activity in mouse assessed as sulprostone-induced mean arterial pressure at 5 mg/kg, sc administered 2 hr prior to sulprostone-challenge (reference value: 53.3 +/- 2.3 mmHg); type: functional, Artery; settings: route subcutaneous
In short: (§3)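 Mice were anesthetized, with the left common carotid artery and right jugular vein cannulated. Arterial pressure was recorded directly via the carotid catheter. Test agent or vehicle was given 5 mg/kg sc. After 2 h, an IV bolus went through the jugular catheter: 20 μg/kg 17-phenyl-ω-trinor PGE2 (EP1) or 10 μg/kg sulprostone (EP3). Read-out was change in MAP. n = 3 per group; two-tailed Student's t test.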

Mus musculus [14] = experiment: Antihypertensive activity in mouse assessed as 17PTPGE2-induced mean arterial pressure at 5 mg/kg, sc administered 2 hr prior to 17PTPGE2-challenge (reference value: 50.3 +/- 5.5 mmHg); type: functional, Artery; settings: route subcutaneous; in short: as §3
Mus musculus [15] = experiment: AUC in mouse at 5 mg/kg, sc; type: ADME, organism-based, Plasma; parameters: dose 5 mg/kg, route subcutaneous; settings: in vivo
In short: (§4)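 Subcutaneous dose of 5 mg/kg in mice (n = 3). Plasma sampled intermittently to build a concentration-time profile. Cmax, tmax and AUC were taken from that profile.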

[16] = Drug metabolism in mouse liver microsomes assessed as cytochrome P450-mediated benzylic oxidation; type: ADME, Microsome
[17] = Drug metabolism in mouse liver microsomes assessed as cytochrome P450-mediated methylene linker oxidation; type: ADME, Microsome
[18] = Drug metabolism in mouse liver microsomes assessed as esterase-mediated sulfonamide hydrolysis; type: ADME, Microsome
Mus musculus [19] = experiment: Cmax in mouse at 5 mg/kg, sc; type: ADME, organism-based; parameters: dose 5 mg/kg, route subcutaneous; settings: in vivo; in short: as §4
Mus musculus [20] = experiment: Tmax in mouse at 5 mg/kg, sc; type: ADME, organism-based; parameters: dose 5 mg/kg, route subcutaneous; settings: in vivo; in short: as §4

Sequence of Prostaglandin E2 receptor EP2 subtype (Q62053 whole entry): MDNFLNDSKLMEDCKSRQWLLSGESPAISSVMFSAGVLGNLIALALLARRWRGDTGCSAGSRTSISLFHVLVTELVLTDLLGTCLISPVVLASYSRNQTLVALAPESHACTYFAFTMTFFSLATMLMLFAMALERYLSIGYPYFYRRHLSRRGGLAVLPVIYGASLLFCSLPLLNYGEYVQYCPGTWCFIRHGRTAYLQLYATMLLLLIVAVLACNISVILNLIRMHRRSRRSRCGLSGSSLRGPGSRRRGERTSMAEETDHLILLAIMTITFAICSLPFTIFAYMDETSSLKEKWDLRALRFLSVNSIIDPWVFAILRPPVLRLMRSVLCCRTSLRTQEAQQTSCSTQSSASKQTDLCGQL
Sequence of Prostaglandin E2 receptor EP4 subtype (P32240 whole entry): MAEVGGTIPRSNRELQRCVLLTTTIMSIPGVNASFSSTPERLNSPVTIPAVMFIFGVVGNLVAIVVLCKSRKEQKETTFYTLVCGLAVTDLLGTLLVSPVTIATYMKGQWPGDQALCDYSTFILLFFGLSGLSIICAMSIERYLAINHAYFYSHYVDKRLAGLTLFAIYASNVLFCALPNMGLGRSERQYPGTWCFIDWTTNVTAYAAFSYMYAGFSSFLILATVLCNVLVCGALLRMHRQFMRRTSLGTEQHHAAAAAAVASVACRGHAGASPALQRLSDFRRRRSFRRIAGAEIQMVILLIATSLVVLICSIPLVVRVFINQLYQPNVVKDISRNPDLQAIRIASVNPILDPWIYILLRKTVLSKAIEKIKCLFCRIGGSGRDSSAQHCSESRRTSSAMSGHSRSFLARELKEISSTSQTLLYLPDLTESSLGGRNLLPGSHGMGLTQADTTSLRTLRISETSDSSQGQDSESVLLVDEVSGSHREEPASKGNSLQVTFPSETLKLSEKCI

| SMILES | pIC50 (Thromboxane A2 receptor) | Ki [1] [µM] | Ki [2] [µM] | Ki [3] [µM] | Kd ([4]; read-out: Kd) [µM] | other results |
| --- | --- | --- | --- | --- | --- | --- |
| Cc1ccc(S(=O)(=O)NC(=O)c2cccc(Cc3cc(Cl)ccc3OCc3ccc(Cl)cc3F)n2)cc1 | < 6 | > 1 | > 1 | > 1 | 0.214 |  |
| O=C(O)c1cccc(Cc2cc(Cl)ccc2OCc2ccc(Cl)cc2F)n1 |  | > 1 | 1.74 | > 1 | 0.0479 | Fu (Plasma): 0.005; bioavailability [8]: 13.8%; Vd [9]: 0.9 L/kg; half-life [10]: 1.08 h; clearance [11]: 59.2 mL/min/kg |
| CCC(C)NC(=O)c1cccc(Cc2cc(Cl)ccc2OCc2ccc(Cl)cc2F)n1 (stereo not drawn) | < 6 | > 1 | > 1 | > 1 | 1.38 |  |
| O=C(c1cccc(Cc2cc(Cl)ccc2OCc2ccc(Cl)cc2F)n1)N1CCCC1 | < 6 | > 1 | > 1 | > 1 | 15.8 |  |
| NC(=O)c1cccc(Cc2cc(Cl)ccc2OCc2ccc(Cl)cc2F)n1 | < 6 | > 1 | > 1 | > 1 | 2.63 |  |
| O=C(NS(=O)(=O)c1ccc(Cl)cc1)c1cccc(Cc2cc(Cl)ccc2OCc2ccc(Cl)cc2F)n1 | < 6 | > 1 | > 1 | 0.107 | 0.0407 | Activity (Mus musculus [12]): inactive; Activity (Mus musculus [13]): 32 mmHg; Activity (Mus musculus [14]): 27 mmHg; AUC (Mus musculus [15]): 7.508 µM·h; Fu (Plasma): 0.004; Drug metabolism [16]: Active; Drug metabolism [17]: Active; Drug metabolism [18]: Active; Cmax (Mus musculus [19]): 504 nM; Tmax (Mus musculus [20]): 2 h |
| O=C(NC1CCC1)c1cccc(Cc2cc(Cl)ccc2OCc2ccc(Cl)cc2F)n1 | < 6 | > 1 | > 1 | > 1 | 0.912 |  |
| CC(C)(C)NC(=O)c1cccc(Cc2cc(Cl)ccc2OCc2ccc(Cl)cc2F)n1 | < 6 | > 1 | > 1 | > 1 | 4.36 |  |
| O=C(NC1CC2CCC1C2)c1cccc(Cc2cc(Cl)ccc2OCc2ccc(Cl)cc2F)n1 (stereo not drawn) | < 6 | > 1 | > 1 | > 1 | 2.19 |  |

The next lines start with results.

| pIC50 (Thromboxane A2 receptor) | Ki [1] [µM] | Ki [2] [µM] | Ki [3] [µM] | Kd ([4]; read-out: Kd) [µM] | SMILES | other results |
| --- | --- | --- | --- | --- | --- | --- |
| < 6 | > 1 | > 1 | 0.204 | 0.0537 | O=C(NS(=O)(=O)c1cc(Cl)ccc1Cl)c1cccc(Cc2cc(Cl)ccc2OCc2ccc(Cl)cc2F)n1 | Kd ([4]; read-out: pKd (converted)): 0.0562 µM |
| < 6 | > 1 | > 1 | > 1 |  | CCCS(=O)(=O)NC(=O)c1cccc(Cc2cc(Cl)ccc2OCc2ccc(Cl)cc2F)n1 | Activity [5]: inactive |
| < 6 | > 1 | > 1 | 0.0661 | 0.214 | O=C(NS(=O)(=O)c1ccc(Cl)c(Cl)c1)c1cccc(Cc2cc(Cl)ccc2OCc2ccc(Cl)cc2F)n1 |  |
| < 6 | > 1 | > 1 | > 1 | 0.447 | CCN(CC)C(=O)c1cccc(Cc2cc(Cl)ccc2OCc2ccc(Cl)cc2F)n1 |  |
| < 6 | > 1 | > 1 | > 1 | 0.549 | O=C(NCC1CC1)c1cccc(Cc2cc(Cl)ccc2OCc2ccc(Cl)cc2F)n1 |  |
| < 6 | > 1 | > 1 | 0.214 | 0.302 | CC(C)CNC(=O)c1cccc(Cc2cc(Cl)ccc2OCc2ccc(Cl)cc2F)n1 | Fu (Plasma): 0.01; Drug metabolism [6]: Active; Drug metabolism [7]: Active |
